Test [1] addresses T1, 5-hydroxytryptamine receptor 1A (Rattus norvegicus, UniProt P19327).
T1 sequence (P19327 whole entry): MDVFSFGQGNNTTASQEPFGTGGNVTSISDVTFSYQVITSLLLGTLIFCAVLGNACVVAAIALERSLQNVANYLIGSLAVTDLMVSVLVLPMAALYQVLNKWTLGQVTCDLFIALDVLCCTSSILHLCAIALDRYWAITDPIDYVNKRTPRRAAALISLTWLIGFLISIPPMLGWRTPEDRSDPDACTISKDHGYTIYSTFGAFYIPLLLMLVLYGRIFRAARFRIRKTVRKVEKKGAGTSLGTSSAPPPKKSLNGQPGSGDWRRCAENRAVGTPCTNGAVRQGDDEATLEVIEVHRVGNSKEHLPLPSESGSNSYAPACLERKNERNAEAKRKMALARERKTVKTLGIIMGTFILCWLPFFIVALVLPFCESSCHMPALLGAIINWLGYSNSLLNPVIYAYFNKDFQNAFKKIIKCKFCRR
Briefly: Binding affinity against the 5-hydroxytryptamine 1A receptor labelled with [3H]8-OH-DPAT in rat hippocampal homogenates. Type of test: tissue-based, Hippocampus. In outline:
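Buffer is 50 mM Tris HCl pH 7.4 with 0.5 mM Na2EDTA, 0.1% Na ascorbate and pargyline. Triplicate tubes with 200-400 µg protein, 15 min at 37 °C, GF/C filtration. Nonspecific binding set with 10 µM 5-HT.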

Test [2] deals with 5-hydroxytryptamine receptor 2A (Homo sapiens, UniProt P28223). The test is described as follows: Binding affinity against the cloned human 5-hydroxytryptamine 2A receptor using [125I]DOI as the radioligand. In outline: (§1)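 AV12 hamster fibroblast membranes stably expressing the human receptor, with 0.07-0.15 nM [125I]DOI. Buffer is 10 µM pargyline, 9.75 mM MgCl2, 0.5 mM EDTA, 0.1% ascorbate and 50 mM Tris pH 7.4. Incubation 30 min at 37 °C with about 40 µg (5-HT2A) or 30 µg (5-HT2C) protein, then gamma counting. Nonspecific binding set with 1 µM ketanserin (2A) or 10 µM mianserin (2C).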

Test [3] has as its target 5-hydroxytryptamine receptor 2B (Homo sapiens, UniProt P41595). The test is described as follows: Binding affinity against the cloned human 5-hydroxytryptamine 2B receptor using [3H]5-HT as the radioligand. In outline:
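Membranes come from AV12 hamster fibroblasts stably expressing the human receptor. About 2 nM [3H]-5-HT is used with drug dilutions spanning 6 log units, in 3 mM CaCl2, 10 µM pargyline, 50 mM Tris and 0.1% ascorbic acid, pH 7.4. Triplicate tubes with 100-150 µg protein, 15 min at 37 °C, PEI-soaked GF/B filtration. Nonspecific binding set with 10 µM 5-HT or 10 µM 1-naphthylpiperazine.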

Test [4] has as its target T2, 5-hydroxytryptamine receptor 2C (Homo sapiens, UniProt P28335).
T2 sequence (P28335 whole entry): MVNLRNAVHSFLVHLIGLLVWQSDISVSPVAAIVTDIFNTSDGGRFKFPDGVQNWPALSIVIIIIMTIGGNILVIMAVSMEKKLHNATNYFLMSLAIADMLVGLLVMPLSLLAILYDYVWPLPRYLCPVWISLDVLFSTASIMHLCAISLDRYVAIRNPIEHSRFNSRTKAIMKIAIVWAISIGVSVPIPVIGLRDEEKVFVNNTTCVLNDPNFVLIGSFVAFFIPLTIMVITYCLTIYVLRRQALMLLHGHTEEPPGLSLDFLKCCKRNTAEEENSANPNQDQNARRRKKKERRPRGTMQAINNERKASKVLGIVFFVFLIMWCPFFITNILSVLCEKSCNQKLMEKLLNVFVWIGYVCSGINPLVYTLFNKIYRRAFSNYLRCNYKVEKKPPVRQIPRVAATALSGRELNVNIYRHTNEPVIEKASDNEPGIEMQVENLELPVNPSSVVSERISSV
The test is described as follows: Binding affinity against the cloned human 5-hydroxytryptamine 2C receptor using [125I]DOI as the radioligand. In outline: as §1

The structures appear in SMILES notation. pKi: −log10 of the molar value.

The text below walks through data of ChEMBL document CHEMBL1131336, “Synthesis and serotonin receptor affinities of a series of trans-2-(indol-3-yl)cyclopropylamine derivatives” (J Med Chem, 1998).

Sequence of 5-hydroxytryptamine receptor 2A (P28223 whole entry): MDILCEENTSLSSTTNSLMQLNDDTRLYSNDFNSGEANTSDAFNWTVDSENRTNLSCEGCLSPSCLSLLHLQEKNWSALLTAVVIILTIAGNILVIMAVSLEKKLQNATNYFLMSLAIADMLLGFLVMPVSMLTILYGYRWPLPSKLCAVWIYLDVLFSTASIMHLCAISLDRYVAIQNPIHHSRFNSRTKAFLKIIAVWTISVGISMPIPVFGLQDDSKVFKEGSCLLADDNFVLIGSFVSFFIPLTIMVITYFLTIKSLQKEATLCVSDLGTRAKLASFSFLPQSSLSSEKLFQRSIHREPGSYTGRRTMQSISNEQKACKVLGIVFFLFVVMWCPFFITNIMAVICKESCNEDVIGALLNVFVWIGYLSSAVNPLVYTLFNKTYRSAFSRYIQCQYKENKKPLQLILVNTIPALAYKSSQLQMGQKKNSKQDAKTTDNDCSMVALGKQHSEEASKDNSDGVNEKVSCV
Sequence of 5-hydroxytryptamine receptor 2B (P41595 whole entry): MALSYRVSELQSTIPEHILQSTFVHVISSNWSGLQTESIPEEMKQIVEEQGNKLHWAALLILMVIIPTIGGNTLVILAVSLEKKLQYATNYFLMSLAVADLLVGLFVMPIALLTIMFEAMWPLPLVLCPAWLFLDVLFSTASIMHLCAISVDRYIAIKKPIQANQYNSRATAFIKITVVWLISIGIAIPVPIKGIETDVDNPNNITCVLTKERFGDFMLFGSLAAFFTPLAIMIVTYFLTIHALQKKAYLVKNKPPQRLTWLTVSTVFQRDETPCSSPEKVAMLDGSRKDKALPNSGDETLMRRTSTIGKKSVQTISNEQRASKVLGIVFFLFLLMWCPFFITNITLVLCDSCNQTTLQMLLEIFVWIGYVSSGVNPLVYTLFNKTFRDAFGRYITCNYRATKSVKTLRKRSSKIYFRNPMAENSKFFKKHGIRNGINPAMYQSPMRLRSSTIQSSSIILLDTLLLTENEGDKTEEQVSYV

As for `COc1ccc2[nH]cc(C3CC3N)c2c1` (stereo not drawn), the pKi was 7.40 in test [1], 7.51 in test [2], 7.42 in test [3] and 7.75 in test [4].

On to `NC1CC1c1c[nH]c2ccc(F)cc12` (stereo not drawn), for which the pKi in test [1] is 6.59; in test [2], 7.99; in test [3], 8.24; in test [4], 8.72.

`COc1cccc2[nH]cc(C3CC3N)c12` (stereo not drawn): the negative-log Ki (pKi) is 7.34 in test [2], 7.19 in test [3] and 7.93 in test [4].

As to `CC(CN)c1c[nH]c2ccccc12` (stereo not drawn), the figures for the pKi in test [2], in test [3] and in test [4] were 7.39, 7.06 and 8.03, respectively.

Regarding `COc1ccc2[nH]cc(C(C)CN)c2c1` (stereo not drawn), the pKi in test [2] is 8.66; in test [3], 8.08; in test [4], 9.00.

For `N[C@H]1C[C@@H]1c1c[nH]c2ccccc12`, the pKi in test [1] is 6.09; in test [2], 6.88; in test [3], 7.03; in test [4], 7.67.

Take `N[C@@H]1C[C@H]1c1c[nH]c2ccccc12`: the pKi was 6.59 in test [1], 7.01 in test [2], 7.23 in test [3] and 7.36 in test [4].

On to `NC1CC1c1c[nH]c2ccccc12` (racemic), for which the pKi in test [2] is 6.79; in test [3], 7.23; in test [4], 7.52.
